Values after ≈ are worked out from the molar mass of the structure shown. Where only a bound is given, the exact number is not on record here.

Our source for the IC50 values is ChEMBL document CHEMBL1128374, “Preparation and in vitro activities of ethers of [D-serine]8-cyclosporin” (J Med Chem, 1995).

Holding throughout (format): functional
The species entered for assay [1] is Mus musculus. Description: In vitro inhibition of interleukin-2 (IL-2) production induced by stimulating lymphocytes derived from mouse spleens with the […]. The following applies: Spleen. The procedure, abridged:
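Compounds added with concanavalin A to the primary culture; supernatants collected at 48 h. IL-2 content measured by growth of IL-2-dependent CTLL cells, read as tritiated thymidine incorporation after 48 h. IC50 determined, with cyclosporin A run in parallel.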

For assay [2], the species on record is Mus musculus. Description: In vitro efficacy on humoral immune response by Mishell-Dutton assay (MD). The procedure, abridged: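 Spleen lymphocytes from female OF1 mice (ca. 10 x 10^6) cultured 3 days with sheep erythrocytes (ca. 30 x 10^6) and test compound. Cells then plated on agar with fresh erythrocytes; plaques form by complement lysis. Read-out is the count of antibody-producing plaque-forming cells. Cyclosporin A run in parallel.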

For assay [3], the species on record is Mus musculus. The experiment in a line: In vitro efficacy to suppress lymphocyte proliferation as measured by the incorporation of a labeled precursor ([3H]- thymidine) into DNA in Mixed Lymphocyte reaction (MLR). The procedure, abridged:
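Cells from spleens of female CBA mice aged 8–10 weeks (ca. 5 x 10^5). Compounds made up at 20 mg/mL in 9:1 (v/v) ethanol/Tween 80, then diluted in saline before adding to medium. Four concentrations per compound across 1.8–1000 ng/mL, in triplicate cultures. IC50 is the calculated concentration giving 50% inhibition of proliferation. Cyclosporin A run in parallel as control.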

By IC50 is commonly meant the concentration that inhibits the measured activity by half. For `C/C=C/C[C@@H](C)[C@@H](O)[C@H]1C(=O)N[C@@H](CC)C(=O)N(C)CC(=O)N(C)[C@@H](CC(C)C)C(=O)N[C@@H](C(C)C)C(=O)N(C)[C@@H](CC(C)C)C(=O)N[C@@H](C)C(=O)N[C@H](COCC(=O)OC(C)(C)C)C(=O)N(C)[C@@H](CC(C)C)C(=O)N(C)[C@@H](CC(C)C)C(=O)N(C)[C@@H](C(C)C)C(=O)N1C`, the IC50 in assay [1] was > 1 µg/mL; in assay [2], 0.41 µg/mL (≈ 0.308 µM); in assay [3], 0.24 µg/mL (≈ 0.18 µM).
The matching figures for `C/C=C/C[C@@H](C)[C@@H](O)[C@H]1C(=O)N[C@@H](CC)C(=O)N(C)CC(=O)N(C)[C@@H](CC(C)C)C(=O)N[C@@H](C(C)C)C(=O)N(C)[C@@H](CC(C)C)C(=O)N[C@@H](C)C(=O)N[C@H](COCC(=O)O)C(=O)N(C)[C@@H](CC(C)C)C(=O)N(C)[C@@H](CC(C)C)C(=O)N(C)[C@@H](C(C)C)C(=O)N1C`: 0.53 µg/mL (≈ 0.415 µM), 0.48 µg/mL (≈ 0.376 µM) and 0.44 µg/mL (≈ 0.345 µM).
For `C/C=C/C[C@@H](C)[C@@H](O)[C@H]1C(=O)N[C@@H](CC)C(=O)N(C)CC(=O)N(C)[C@@H](CC(C)C)C(=O)N[C@@H](C(C)C)C(=O)N(C)[C@@H](CC(C)C)C(=O)N[C@@H](C)C(=O)N[C@H](COC)C(=O)N(C)[C@@H](CC(C)C)C(=O)N(C)[C@@H](CC(C)C)C(=O)N(C)[C@@H](C(C)C)C(=O)N1C`, the IC50 in assay [1] was 0.024 µg/mL (≈ 0.0195 µM); in assay [2], < 0.01 µg/mL; in assay [3] it was < 0.008 µg/mL.
With `C/C=C/C[C@@H](C)[C@@H](O)[C@H]1C(=O)N[C@@H](CC)C(=O)N(C)CC(=O)N(C)[C@@H](CC(C)C)C(=O)N[C@@H](C(C)C)C(=O)N(C)[C@@H](CC(C)C)C(=O)N[C@@H](C)C(=O)N[C@H](COCc2ccccc2)C(=O)N(C)[C@@H](CC(C)C)C(=O)N(C)[C@@H](CC(C)C)C(=O)N(C)[C@@H](C(C)C)C(=O)N1C`, the values for the IC50 in assay [1], in assay [2] and in assay [3] were 0.095 µg/mL (≈ 0.0726 µM), 0.46 µg/mL (≈ 0.351 µM) and 0.25 µg/mL (≈ 0.191 µM), respectively.
As for `C=C(CO)COC[C@H]1NC(=O)[C@H](C)NC(=O)[C@H](CC(C)C)N(C)C(=O)[C@H](C(C)C)NC(=O)[C@H](CC(C)C)N(C)C(=O)CN(C)C(=O)[C@H](CC)NC(=O)[C@H]([C@H](O)[C@H](C)C/C=C/C)N(C)C(=O)[C@H](C(C)C)N(C)C(=O)[C@H](CC(C)C)N(C)C(=O)[C@H](CC(C)C)N(C)C1=O`, the IC50 is 0.048 µg/mL (≈ 0.0372 µM) in assay [1], 0.032 µg/mL (≈ 0.0248 µM) in assay [2] and < 0.008 µg/mL in assay [3].
In the case of `C/C=C/C[C@@H](C)[C@@H](O)[C@H]1C(=O)N[C@@H](CC)C(=O)N(C)CC(=O)N(C)[C@@H](CC(C)C)C(=O)N[C@@H](C(C)C)C(=O)N(C)[C@@H](CC(C)C)C(=O)N[C@@H](C)C(=O)N[C@H](COCCOCCO)C(=O)N(C)[C@@H](CC(C)C)C(=O)N(C)[C@@H](CC(C)C)C(=O)N(C)[C@@H](C(C)C)C(=O)N1C`, the IC50 in assay [1] amounted to 0.075 µg/mL (≈ 0.0574 µM); in assay [2], 0.035 µg/mL (≈ 0.0268 µM); in assay [3] it was 0.17 µg/mL (≈ 0.13 µM).
For `C/C=C/C[C@@H](C)[C@@H](O)[C@H]1C(=O)N[C@@H](CC)C(=O)N(C)CC(=O)N(C)[C@@H](CC(C)C)C(=O)N[C@@H](C(C)C)C(=O)N(C)[C@@H](CC(C)C)C(=O)N[C@@H](C)C(=O)N[C@H](CO)C(=O)N(C)[C@@H](CC(C)C)C(=O)N(C)[C@@H](CC(C)C)C(=O)N(C)[C@@H](C(C)C)C(=O)N1C`, the IC50 was < 0.008 µg/mL in assay [1], 0.026 µg/mL (≈ 0.0213 µM) in assay [2] and < 0.008 µg/mL in assay [3].
Take `C/C=C/C[C@@H](C)[C@@H](O)[C@H]1C(=O)N[C@@H](CC)C(=O)N(C)CC(=O)N(C)[C@@H](CC(C)C)C(=O)N[C@@H](C(C)C)C(=O)N(C)[C@@H](CC(C)C)C(=O)N[C@@H](C)C(=O)N[C@H](COCC(C)CO)C(=O)N(C)[C@@H](CC(C)C)C(=O)N(C)[C@@H](CC(C)C)C(=O)N(C)[C@@H](C(C)C)C(=O)N1C` (stereo not given in full): the IC50 in assay [1] was determined as 0.017 µg/mL (≈ 0.0132 µM); in assay [2] it was 0.024 µg/mL (≈ 0.0186 µM); in assay [3], 0.013 µg/mL (≈ 0.0101 µM).
For `C/C=C/C[C@@H](C)[C@@H](O)[C@H]1C(=O)N[C@@H](CC)C(=O)N(C)CC(=O)N(C)[C@@H](CC(C)C)C(=O)N[C@@H](C(C)C)C(=O)N(C)[C@@H](CC(C)C)C(=O)N[C@@H](C)C(=O)N[C@H](COCC(N)=O)C(=O)N(C)[C@@H](CC(C)C)C(=O)N(C)[C@@H](CC(C)C)C(=O)N(C)[C@@H](C(C)C)C(=O)N1C`, the IC50 in assay [1] was found to be 0.07 µg/mL (≈ 0.0549 µM); in assay [2], 0.063 µg/mL (≈ 0.0494 µM); in assay [3] it was 0.064 µg/mL (≈ 0.0502 µM).
For `C/C=C/C[C@@H](C)[C@@H](O)[C@H]1C(=O)N[C@@H](CC)C(=O)N(C)CC(=O)N(C)[C@@H](CC(C)C)C(=O)N[C@@H](C(C)C)C(=O)N(C)[C@@H](CC(C)C)C(=O)N[C@@H](C)C(=O)N[C@H](COCCO)C(=O)N(C)[C@@H](CC(C)C)C(=O)N(C)[C@@H](CC(C)C)C(=O)N(C)[C@@H](C(C)C)C(=O)N1C` [OXECLOSPORIN], in that order: 0.006 µg/mL (≈ 0.00475 µM), 0.018 µg/mL (≈ 0.0143 µM) and < 0.008 µg/mL.
